What was measured:
Rattus norvegicus [1] = assay: Effect of compound was measured on serum total triglycerides in male Dawley rats at the dose of 0.4 mmol/kg (day+10).; assay type: functional, organism-based
Procedure, shortened: (§1)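 Serum triglycerides were measured with an enzymatic triglyceride reagent on a bichromatic analyzer. Rats were male Sprague-Dawley (180-210 g) fed a high-cholesterol diet, n = 6 per group, dosed orally twice daily for 14 days in 0.25% methylcellulose or vehicle. They were fasted 16-18 h before blood collection on days -1, +4, +7, +10 (orbital plexus, light ether) and +14 (aorta). Analysis was repeated-measures ANOVA with Duncan's test.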

Rattus norvegicus [2] = assay: Effect of compound was measured on serum total triglycerides in male Dawley rats at the dose of 0.4 mmol/kg (day-1).; assay type: functional, organism-based; procedure, shortened: as §1
Rattus norvegicus [3] = assay: Effect of compound was measured on serum total cholesterol in male Dawley rats at the dose of 0.4 mmol/kg (day+4).; assay type: functional, organism-based
Procedure, shortened: (§2)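 Serum total cholesterol was measured enzymatically on a bichromatic analyzer. Serum was separated after clotting on ice (2000g, 10 min), held at 4 °C and assayed within 48 h. Rats were male Sprague-Dawley on a high-cholesterol diet, n = 6, dosed orally twice daily for 14 days in 0.25% methylcellulose (1.0 mL/100 g). They were fasted 16-18 h before each bleed. Results are in mg/dL ± SD.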

Rattus norvegicus [4] = assay: Effect of compound was measured on serum total cholesterol in male Dawley rats at the dose of 0.4 mmol/kg (day-1).; assay type: functional, organism-based; procedure, shortened: as §2
Rattus norvegicus [5] = assay: Effect of compound was measured on serum total cholesterol in male Dawley rats at the dose of 0.4 mmol/kg (day+10).; assay type: functional, organism-based; procedure, shortened: as §2
[6] = Effect of compound was measured on serum heparin-MnCl2 precipated ipoprotein Dawley rats at 0.4 mmol/kg dose(day+10).; assay type: functional
Procedure, shortened: (§3)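 Cholesterol-fed male Sprague-Dawley rats, n = 6 per group, given compound or 0.25% methylcellulose orally twice daily for 14 days, and fasted 16-18 h before each bleed (days -1, +4, +7, +10, +14). Heparin-MnCl2 precipitable lipoprotein cholesterol was taken as serum total cholesterol minus α-lipoprotein cholesterol. It is reported as a ratio to α-LP cholesterol ± SD. Analysis was ANOVA with repeated measures and Duncan's test.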

Rattus norvegicus [7] = assay: Effect of compound was measured on serum alpha-lipoprotein in male Dawley rats at the dose of 0.4 mmol/kg (day+7).; assay type: functional, organism-based
Procedure, shortened: (§4)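 Male Sprague-Dawley rats (180-210 g) fed a high-cholesterol diet for 1 week before and throughout dosing. Groups of n = 6 were dosed orally twice daily for 14 days in 0.25% methylcellulose, with vehicle controls. Rats were fasted 16-18 h before orbital bleeds on days -1, +4, +7 and +10, and by aortic exsanguination on day +14. Serum α-lipoprotein cholesterol was measured by polyanionic precipitation, in mg/dL ± SD.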

[8] = Effect of compound was measured on serum heparin-MnCl2 precipated ipoprotein Dawley rats at 0.4 mmol/kg dose(day+14).; assay type: functional; procedure, shortened: as §3
Rattus norvegicus [9] = assay: Effect of compound on liver CH levels in male Dawley rats at the dose of 0.4 mmol/kg; assay type: functional; design: unit: g/100 g wet liver
Procedure, shortened: (§5)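 Male Sprague-Dawley rats (180-210 g) were kept on a high-cholesterol diet for 1 week before and throughout treatment. Groups of n = 6 received drug in 0.25% methylcellulose orally twice daily for 14 days, or vehicle. After a 16-18 h fast, livers were excised at day +14 and homogenized in 0.1 M Tris-HCl pH 7.2 with 1.15% KCl. Lipids were extracted from 25% w/v homogenate and reported as g/100 g wet liver ± SD; groups compared by ANOVA and Duncan's test.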

[10] = Effect of compound was measured on serum heparin-MnCl2 precipated ipoprotein Dawley rats at 0.4 mmol/kg dose(day+4).; assay type: functional; procedure, shortened: as §3
Rattus norvegicus [11] = assay: Effect of compound was measured on serum alpha-lipoprotein in male Dawley rats at the dose of 0.4 mmol/kg (day14).; assay type: functional, organism-based; procedure, shortened: as §4
Rattus norvegicus [12] = assay: Effect of compound was measured on serum total triglycerides in male Dawley rats at the dose of 0.4 mmol/kg (day+7).; assay type: functional, organism-based; procedure, shortened: as §1
Rattus norvegicus [13] = assay: Effect of compound was measured on serum alpha-lipoprotein in male Dawley rats at the dose of 0.4 mmol/kg (day+4).; assay type: functional, organism-based; procedure, shortened: as §4
[14] = Effect of compound was measured on serum heparin-MnCl2 precipated ipoprotein Dawley rats at 0.4 mmol/kg dose(day+7).; assay type: functional; procedure, shortened: as §3
[15] = Effect of compound was measured on serum heparin-MnCl2 precipated ipoprotein Dawley rats at 0.4 mmol/kg dose(day-1).; assay type: functional; procedure, shortened: as §3
[16] = Effect of compound on liver to body weight ratio in male Dawley rats at the dose of 0.4 mmol/kg; assay type: functional
Procedure, shortened: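 Male Sprague-Dawley rats (180-210 g) were kept on a cholesterol-rich diet and dosed orally twice daily for 14 days in 0.25% methylcellulose; vehicle controls received the same; n = 6 per group. After a 16-18 h fast, rats were exsanguinated at day +14. Livers were removed, rinsed in ice-cold buffer, blotted and weighed, and related to body weight. Data were analysed by repeated-measures ANOVA with Duncan's multiple range test.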

Rattus norvegicus [17] = assay: Effect of compound was measured on serum total cholesterol in male Dawley rats at the dose of 0.4 mmol/kg (day+14).; assay type: functional, organism-based; procedure, shortened: as §2
Rattus norvegicus [18] = assay: Effect of compound was measured on serum total cholesterol in male Dawley rats at the dose of 0.4 mmol/kg (day+7).; assay type: functional, organism-based; procedure, shortened: as §2
Rattus norvegicus [19] = assay: Effect of compound on liver TG levels in male Dawley rats at the dose of 0.4 mmol/kg; assay type: functional; design: unit: g/100 g wet liver; procedure, shortened: as §5
Rattus norvegicus [20] = assay: Effect of compound was measured on serum alpha-lipoprotein in male Dawley rats at the dose of 0.4 mmol/kg (day-1).; assay type: functional, organism-based; procedure, shortened: as §4
Rattus norvegicus [21] = assay: Effect of compound was measured on serum alpha-lipoprotein in male Dawley rats at the dose of 0.4 mmol/kg (day+10).; assay type: functional, organism-based; procedure, shortened: as §4
Rattus norvegicus [22] = assay: Effect of compound was measured on serum total triglycerides in male Dawley rats at the dose of 0.4 mmol/kg (day+4).; assay type: functional, organism-based; procedure, shortened: as §1
Rattus norvegicus [23] = assay: Effect of compound was measured on serum total triglycerides in male Dawley rats at the dose of 0.4 mmol/kg (day+14).; assay type: functional, organism-based; procedure, shortened: as §1

Structure (SMILES): O=C1OC(c2ccc(Cl)cc2)C(=O)C1=O (stereo not drawn)
- Serum total triglycerides (Rattus norvegicus [1]): 151 mg/dL
- Serum total triglycerides (Rattus norvegicus [2]): 268 mg/dL
- serum total cholesterol (Rattus norvegicus [3]): 205 mg/dL
- serum total cholesterol (Rattus norvegicus [4]): 250 mg/dL
- serum total cholesterol (Rattus norvegicus [5]): 356 mg/dL
- Ratio [6]: 11.9
- alpha-lipoprotein cholesterol (Rattus norvegicus [7]): 30.5 mg/dL
- Ratio [8]: 5.75
- Liver CH levels (Rattus norvegicus [9]): 4.9
- Ratio [10]: 5.63
- alpha-lipoprotein cholesterol (Rattus norvegicus [11]): 34.2 mg/dL
- Serum total triglycerides (Rattus norvegicus [12]): 164 mg/dL
- alpha-lipoprotein cholesterol (Rattus norvegicus [13]): 32 mg/dL
- Ratio [14]: 12.6
- Ratio [15]: 5.76
- Ratio [16]: 4
- serum total cholesterol (Rattus norvegicus [17]): 217 mg/dL
- serum total cholesterol (Rattus norvegicus [18]): 377 mg/dL
- Liver TG (Rattus norvegicus [19]): 3.76
- alpha-lipoprotein cholesterol (Rattus norvegicus [20]): 40.3 mg/dL
- alpha-lipoprotein cholesterol (Rattus norvegicus [21]): 29 mg/dL
- Serum total triglycerides (Rattus norvegicus [22]): 198 mg/dL
- Serum total triglycerides (Rattus norvegicus [23]): 105 mg/dL
